pIC50: −log10 of the molar value.

Series [1] has as its system Sarcoma-180. Put plainly: Antitumor activity against mouse Sarcoma 180 cells implanted in mouse assessed as tumor growth inhibition at 30 mg/kg, ip administered once per day for 7 consecutive days starting from 24 hrs post tumor inoculation and measured on day 21 post tumor inoculation relative to control. Type of series: functional. The settings on record: Sarcoma-180, ip, read-out: TGI. Put shortly:
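Tumour cells passaged in mice for 7 days, then 2 × 10^6 viable cells given s.c. into the armpit of female mice, 10 per group. […] CTX at 30 mg kg-1 as reference, vehicle as negative control. Body weight recorded every 3 days. Tumours excised and weighed on day 21. Inhibition = (C − T)/C × 100, using mean tumour weights.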

The subject of series [2] is Lewis lung carcinoma cell line. Put plainly: animal or person. The settings on record: Mus musculus, ip, read-out: TGI.
The subject of series [3] is HepG2. Description: Cytotoxicity against human HepG2 cells. Type of series: functional, cell-based. Put shortly:
(§1)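 Cell lines grown to log phase in RPMI-1640 with 10% FBS, penicillin and streptomycin. About 10^5 cells/mL were plated and pre-incubated 24 h at 37 °C in 5% CO2. Compounds were given in DMSO, final ≤2% (v/v). MTT read-out was OD at 490 nm. Triplicate wells per concentration, each assay run ≥3 times. IC50 is 50% OD reduction versus untreated cells, calculated by the Logit method. Cisplatin was the reference.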

For series [4], the system named is MCF7. Description: Cytotoxicity against human MCF7 cells. The format is functional, cell-based. Put shortly: as §1
The test system of series [5] is HT-29. Description: Cytotoxicity against human HT-29 cells. The format is functional, cell-based. Put shortly:
as §1

The subject of series [6] is HepG2. Put plainly: Cytotoxicity against human HepG2 cells assessed as cell growth inhibition after 24 hrs by MTT assay. Type of series: functional, cell-based. The settings on record: HepG2, 24 h. Put shortly:
as §1
Background: Formazan colour is commonly taken as a measure of viable cells.

Series [7] relates to MCF7. Description: Cytotoxicity against human MCF7 cells assessed as cell growth inhibition after 24 hrs by MTT assay. The format is functional, cell-based. The settings on record: MCF7, 24 h. Put shortly:
as §1

Series [8] can be described thus: Cytotoxicity against human BGC cells assessed as cell growth inhibition after 24 hrs by MTT assay. Type of series: functional, cell-based. Put shortly: as §1
The next series deals with A-375. Put plainly: Cytotoxicity against human A375 cells assessed as cell growth inhibition after 24 hrs by MTT assay. Type of series: functional, cell-based. Particulars: A-375, 24 h. Put shortly:
as §1

For series [9], the system named is HT-29. Put plainly: Cytotoxicity against human HT-29 cells assessed as cell growth inhibition after 24 hrs by MTT assay. The settings on record: HT-29, 24 h. The format is functional, cell-based. Put shortly:
as §1

In another series the test system is 769-P. Description: Cytotoxicity against human 769-P cells assessed as cell growth inhibition after 24 hrs by MTT assay. Type of series: functional, cell-based. Put shortly: as §1
Another series has as its system SK-OV-3. Put plainly: Cytotoxicity against human SKOV3 cells assessed as cell growth inhibition after 24 hrs by MTT assay. The format is functional, cell-based. The settings on record: SK-OV-3, 24 h. Put shortly: as §1
For a further series, the system named is ECa-109 cell line. Description: Cytotoxicity against human ECA109 cells assessed as cell growth inhibition after 24 hrs by MTT assay. The format is functional, cell-based. The settings on record: ECa-109, 24 h. Put shortly: as §1
The subject of series [10] is Lewis lung carcinoma cell line. Put plainly: Cytotoxicity against mouse LLC cells assessed as cell growth inhibition after 24 hrs by MTT assay. Type of series: functional, cell-based. Put shortly:
as §1

Series [11] in a line: Acute toxicity in ip dosed Kunming mouse observed continuously for first 2 hrs, intermittently for next 24 hrs and occasionally thereafter for 14 days. Type of series: organism-based. Particulars: in vivo. Put shortly:
(§2)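 SPF KM mice, 6-8 weeks, 19-22 g, fasted overnight with water available. Single i.p. dose, 5.0 to 500 mg kg-1 in 0.5% CMC-Na, 10 mice per group (5 male, 5 female). Observed for behaviour, neurotoxic signs and deaths, then killed on day 14 and heart, liver and kidneys inspected macroscopically. LD50 derived graphically.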

In series [12] the test system is Mus musculus. Put plainly: Neurotoxicity in Kunming mouse assessed as tremble at 5 to 500 mg/kg, ip observed continuously for first 2 hrs, intermittently for next 24 hrs and occasionally thereafter for 14 days. Type of series: toxicity, organism-based. Particulars: in vivo. Put shortly: as §2
The test system of series [13] is Mus musculus. Description: Neurotoxicity in Kunming mouse assessed as twitch at 5 to 500 mg/kg, ip observed continuously for first 2 hrs, intermittently for next 24 hrs and occasionally thereafter for 14 days. Particulars: in vivo. Type of series: toxicity, organism-based. Put shortly:
as §2

The test system of series [14] is Mus musculus. Put plainly: Neurotoxicity in Kunming mouse assessed as jumping behavior at 5 to 500 mg/kg, ip observed continuously for first 2 hrs, intermittently for next 24 hrs and occasionally thereafter for 14 days. The settings on record: in vivo. The format is toxicity, organism-based. Put shortly:
as §2

Series [15] relates to Mus musculus. Description: Neurotoxicity in Kunming mouse assessed as supination at 5 to 500 mg/kg, ip observed continuously for first 2 hrs, intermittently for next 24 hrs and occasionally thereafter for 14 days. Particulars: in vivo. The format is toxicity, organism-based. Put shortly:
as §2

In series [16] the test system is Mus musculus. Description: Acute toxicity in ip dosed Kunming mouse assessed as death at higher dose up to 4 to 8 hrs. The format is organism-based. Particulars: in vivo. Put shortly:
as §2

For series [17], the system named is Mus musculus. Put plainly: Cardiotoxicity in Kunming mouse at 5 to 500 mg/kg, ip after 14 days by macroscopic method. The format is toxicity, organism-based. Particulars: in vivo, 336 h.
Series [18] relates to Mus musculus. Put plainly: Nephrotoxicity in Kunming mouse at 5 to 500 mg/kg, ip after 14 days by macroscopic method. Type of series: toxicity, organism-based. Particulars: in vivo, 336 h.
Series [19] relates to Mus musculus. Description: Hepatotoxicity in Kunming mouse at 5 to 500 mg/kg, ip after 14 days by macroscopic method. Type of series: toxicity, organism-based. The settings on record: in vivo, 336 h.
The test system of series [20] is Sarcoma-180. Put plainly: Antitumor activity against mouse Sarcoma 180 cells implanted in mouse assessed as tumor growth inhibition at 7.5 mg/kg, ip administered once per day for 7 consecutive days starting from 24 hrs post tumor inoculation and measured on day 21 post tumor inoculation relative to control. Particulars: Sarcoma-180, ip, read-out: TGI. Type of series: functional. Put shortly: (§3)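 Tumor cells were harvested from 7-day donor tumors, and 2×10^6 viable cells/mouse were injected s.c. in the armpit. Groups of 10 female mice received i.p. compound daily for 7 days, starting 24 h after inoculation. Controls were vehicle (negative) and CTX 30 mg/kg (positive). Body weight was recorded every 3 days. On day 21 tumors were excised and weighed, and inhibition was calculated as (C−T)/C×100 from mean tumor weights.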

The subject of series [21] is Lewis lung carcinoma cell line. Description: Antitumor activity against mouse LLC cells implanted in mouse assessed as tumor growth inhibition at 7.5 mg/kg, ip administered once per day for 7 consecutive days starting from 24 hrs post tumor inoculation and measured on day 21 post tumor inoculation relative to control. The format is functional. The settings on record: read-out: TGI. Put shortly:
as §3

The subject of series [22] is Sarcoma-180. Description: Antitumor activity against mouse Sarcoma 180 cells implanted in mouse assessed as tumor growth inhibition at 10 mg/kg, ip administered once per day for 7 consecutive days starting from 24 hrs post tumor inoculation and measured on day 21 post tumor inoculation relative to control. Type of series: functional. Particulars: Sarcoma-180, ip, read-out: TGI. Put shortly: as §3

Series [23] has as its system Lewis lung carcinoma cell line. Description: Antitumor activity against mouse LLC cells implanted in mouse assessed as tumor growth inhibition at 10 mg/kg, ip administered once per day for 7 consecutive days starting from 24 hrs post tumor inoculation and measured on day 21 post tumor inoculation relative to control. Type of series: functional. The settings on record: read-out: TGI. Put shortly:
as §3

For `O=P1(N(CCCl)CCCl)NCCCO1` (stereo not given) [CYCLOPHOSPHAMIDE ANHYDROUS], the inhibition in vivo at 30 mg/kg with Sarcoma-180 [1] turned out to be 82.5%; in series [2] it was 80.7%.
For `CCCCn1c2cnccc2c2ccc(OCCCCCCOc3ccc4c5ccnc(C)c5n(CCCC)c4c3)cc21`, the pIC50 (in general, −log10 of the IC50, conventionally taken in molar units) in the series with HepG2 [3] is 4.89; in the series with MCF7 [4], less than 4.00; in the series on HT-29 [5] it was 5.21.
With `Cc1nccc2c3ccc(OCCCCn4c5ccccc5c5ccnc(-c6cccs6)c54)cc3n(CCCc3ccccc3)c12.Cl`, the pIC50 in the series with HepG2 [6] is 5.09; in the series on MCF7 [7], 4.92; in series [8], 4.94; in the series on A-375, 4.84; in the series on HT-29 [9], 4.74; in the series on 769-P it was 4.92. The pIC50 was 4.95 in the series on SK-OV-3, 5.31 in the series with ECa-109 cell line and 5.38 in series [10]. Moreover, the 50% lethal dose (LD50) – broadly, the dose expected to kill half of the subjects tested – at 14 days in [11] was 37.5 mg/kg. Moreover, the Activity result was “Non-Toxic” in the series with Mus musculus [12]; “Non-Toxic” with Mus musculus [13]; “Non-Toxic” in the series on Mus musculus [14]; “Non-Toxic” with Mus musculus [15]; “Toxic” in the series with Mus musculus [16]; “Non-Toxic” in the series with Mus musculus [17]. For the same molecule, the Activity entry with Mus musculus [18] and with Mus musculus [19] was “Non-Toxic” each time. For the same molecule, the inhibition in vivo at 7.5 mg/kg with Sarcoma-180 [20] is 47.3%; in [21], 31.6%.
Take `CCCCn1c2cc(OCCCCn3c4ccccc4c4ccnc(C)c43)ccc2c2ccnc(C)c21.Cl`: the negative logarithm of the IC50 (pIC50) in the series with HepG2 [6] is 4.80; in the series on MCF7 [7], 4.95; in [8] it was 4.47; in the series with A-375, 4.85; with HT-29 [9] it was 4.79; in the series with 769-P, 4.82. For the same molecule, the pIC50 is 4.66 with SK-OV-3, 4.91 in the series with ECa-109 cell line and 4.88 in [10]. Moreover, the 50% lethal dose (LD50) at 14 days in series [11] turned out to be 50 mg/kg. The Activity entry with Mus musculus [12] is “Non-Toxic”; with Mus musculus [13], “Non-Toxic”; in the series on Mus musculus [14], “Non-Toxic”; in the series with Mus musculus [15] it was “Non-Toxic”; in the series on Mus musculus [16], “Toxic”; with Mus musculus [17] it was “Non-Toxic”. The Activity result in the series with Mus musculus [18] and in the series with Mus musculus [19] was “Non-Toxic” throughout. Besides, the inhibition in vivo at 10 mg/kg came out at 53.3% with Sarcoma-180 [22] and 27.2% in series [23].

The values above are taken from ChEMBL document CHEMBL4145545, “Synthesis and structure-activity relationships of asymmetric dimeric β-carboline derivatives as potential antitumor agents” (Eur J Med Chem, 2018).
